Source: ChEMBL document CHEMBL1139336, “Discovery of alpha-amidosulfones as potent and selective agonists of CB2: synthesis, SAR, and pharmacokinetic properties” (Bioorg Med Chem Lett, 2009)

How the values were obtained:
Cannabinoid receptor 1 [1] = target: T1, Cannabinoid receptor 1 (Homo sapiens, UniProt P21554); assay: Agonist activity at human CB1 expressed in CHO cells receptor assessed as suppression of forskolin-stimulated cAMP accumulation relative to control; format: functional, cell-based
In short: (§1)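 CHO cells expressing human CB1 or CB2. Read-out was suppression of forskolin-induced cAMP production in whole cells. Emax was taken as the maximum of the dose–response curve. Values are means of n = 2–20 independent measurements, derived by logistic fit.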

Cannabinoid receptor 2 [2] = target: T2, Cannabinoid receptor 2 (Homo sapiens, UniProt P34972); assay: Agonist activity at human CB2 receptor expressed in SF9 cells assessed as inhibition of CP-55940-stimulated GTP binding relative to control
In short: (§2)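 Sf9 insect-cell membranes co-expressing hCB1 or hCB2 with Gαi3 (Bmax 1.7 pmol/ml). Compound added in 50 mM Hepes/0.1% BSA to buffer with 10 mM MgCl2, 150 mM NaCl, GDP, 10 nM GTP-Europium and 0.0005% saponin. Final DMSO was 1%. Incubated 45 min at room temperature, then filtered, washed and read by fluorescence at 615 nm. 3 µM CP55940 set 100% efficacy. Logistic fit, n = 2–20.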

Cannabinoid receptor 2 [3] = target: T2, Cannabinoid receptor 2; assay: Agonist activity at human CB2 receptor expressed in CHO cells assessed as suppression of forskolin-stimulated cAMP accumulation relative to control; format: functional, cell-based; in short: as §1
Cannabinoid receptor 1 [4] = target: T1, Cannabinoid receptor 1; assay: Agonist activity at human CB1 receptor expressed in CHO cells assessed as suppression of forskolin-stimulated cAMP accumulation; format: functional, cell-based
In short: (§3)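 Forskolin-induced cAMP measured in CHO cells expressing human CB1 or CB2. EC50 from a logistic fit of the concentration–response curve. Emax taken as the maximum of the dose–response. Means of n = 2–20 independent measurements.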

Cannabinoid receptor 1 [5] = target: T1, Cannabinoid receptor 1; assay: Agonist activity at human CB1 receptor expressed in SF9 cells assessed as inhibition of CP-55940-stimulated GTP binding relative to control; in short: as §2
Cannabinoid receptor 1 [6] = target: T1, Cannabinoid receptor 1; assay: Agonist activity at human CB1 receptor expressed in SF9 cells assessed as inhibition of CP-55940-stimulated GTP binding
In short: (§4)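 Sf9 membranes co-expressing hCB1 or hCB2 with Gαi3 (Bmax 1.7 pmol/ml). Europium-GTP (10 nM) binding in 50 mM Hepes, 0.1% BSA, 10 mM MgCl2, 150 mM NaCl, GDP, 0.0005% saponin, 1% DMSO. Compound tested from 0.01 nM upward. Incubated 45 min at room temperature, then filtered and washed; fluorescence read at 615 nm. 3 micromolar CP55940 defines 100% efficacy.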

Cannabinoid receptor 2 [7] = target: T2, Cannabinoid receptor 2; assay: Agonist activity at human CB2 receptor expressed in SF9 cells assessed as inhibition of CP-55940-stimulated GTP binding; in short: as §4
Cannabinoid receptor 2 [8] = target: T2, Cannabinoid receptor 2; assay: Agonist activity at human CB2 receptor expressed in CHO cells assessed as suppression of forskolin-stimulated cAMP accumulation; format: functional, cell-based; in short: as §3
[9] = Clearance in Sprague-Dawley rat at 0.5 mg/kg, iv; format: ADME, organism-based; parameters: dose 0.5 mg/kg, route intravenous; conditions: in vivo
In short: (§5)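 Single intravenous dose of 0.5 mg/kg given as a solution in DMSO to Sprague–Dawley rats; n = 2 animals.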

[10] = Protein binding in rat plasma; format: ADME, cell-free; conditions: read-out: PPB (converted)
[11] = Cmax in Sprague-Dawley rat at 10 mg/kg, po; format: ADME, organism-based; parameters: dose 10 mg/kg, route oral; conditions: in vivo
In short: (§6)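 Oral dose of 10 mg/kg in a 2% HPMC, 1% Tween 80 vehicle given to Sprague–Dawley rats; n = 3 animals.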

Rattus norvegicus = assay: Tmax in Sprague-Dawley rat at 10 mg/kg, po; format: ADME, organism-based; parameters: dose 10 mg/kg, route oral; conditions: in vivo; in short: as §6
[12] = Oral bioavailability in Sprague-Dawley rat at 10 mg/kg; format: ADME, organism-based; conditions: in vivo; in short: as §6
[13] = Intrinsic clearance in human liver microsomes; format: ADME, Microsome
[14] = Volume of distribution at steady state in Sprague-Dawley rat at 0.5 mg/kg, iv; format: ADME, organism-based; parameters: dose 0.5 mg/kg, route intravenous; conditions: in vivo, read-out: Vdss; in short: as §5
[15] = Protein binding in human plasma; format: ADME, cell-free; conditions: read-out: PPB (converted)
[16] = Half life in Sprague-Dawley rat at 0.5 mg/kg, iv; format: ADME, organism-based; parameters: dose 0.5 mg/kg, route intravenous; conditions: in vivo; in short: as §5
[17] = AUC (0 to infinity) in Sprague-Dawley rat at 10 mg/kg, po; format: ADME, organism-based; parameters: time infinity, dose 10 mg/kg, route oral; conditions: plasma; in short: as §6
[18] = Intrinsic clearance in rat liver microsomes; format: ADME, Microsome
Cannabinoid receptor 1 [19] = target: T1, Cannabinoid receptor 1; assay: Agonist activity at human CB1 receptor; format: functional
Cannabinoid receptor 2 [20] = target: T2, Cannabinoid receptor 2; assay: Agonist activity at human CB2 receptor relative to control; format: functional
Cannabinoid receptor 2 [21] = target: T2, Cannabinoid receptor 2; assay: Agonist activity at human CB2 receptor; format: functional
Cannabinoid receptor 1 [22] = target: T1, Cannabinoid receptor 1; assay: Agonist activity at human CB1 receptor relative to control; format: functional
Homo sapiens = species on record: Homo sapiens; assay: Selectivity for human CB2 receptor over human CB1 receptor

T1 sequence (P21554 whole entry): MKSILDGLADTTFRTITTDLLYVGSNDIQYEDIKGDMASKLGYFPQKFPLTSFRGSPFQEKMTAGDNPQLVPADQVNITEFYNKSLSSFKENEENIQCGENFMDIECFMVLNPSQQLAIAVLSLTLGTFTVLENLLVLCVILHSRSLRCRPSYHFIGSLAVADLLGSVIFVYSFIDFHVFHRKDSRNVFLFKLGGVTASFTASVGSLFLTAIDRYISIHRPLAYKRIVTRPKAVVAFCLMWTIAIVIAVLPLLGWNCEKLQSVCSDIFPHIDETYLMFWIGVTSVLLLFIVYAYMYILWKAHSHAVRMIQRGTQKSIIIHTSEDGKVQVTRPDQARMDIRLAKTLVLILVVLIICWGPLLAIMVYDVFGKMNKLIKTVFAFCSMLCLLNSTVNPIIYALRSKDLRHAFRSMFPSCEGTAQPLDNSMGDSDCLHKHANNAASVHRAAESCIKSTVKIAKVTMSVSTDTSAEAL
T2 sequence (P34972 whole entry): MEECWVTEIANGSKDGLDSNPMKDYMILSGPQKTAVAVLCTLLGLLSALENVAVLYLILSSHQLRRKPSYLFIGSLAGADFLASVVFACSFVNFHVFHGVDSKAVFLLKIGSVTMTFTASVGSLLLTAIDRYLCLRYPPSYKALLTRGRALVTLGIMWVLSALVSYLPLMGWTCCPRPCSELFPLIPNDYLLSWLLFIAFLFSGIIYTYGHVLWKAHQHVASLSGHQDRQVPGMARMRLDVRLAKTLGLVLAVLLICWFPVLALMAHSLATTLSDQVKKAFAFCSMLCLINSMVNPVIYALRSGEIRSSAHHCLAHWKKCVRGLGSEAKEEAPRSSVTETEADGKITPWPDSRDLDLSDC

Row | Compound | Emax (Cannabinoid receptor 1 [1]) [%] | Emax (Cannabinoid receptor 2 [2]) [%] | Emax (Cannabinoid receptor 2 [3]) [%] | EC50 (Cannabinoid receptor 1 [4]) [nM] | Emax (Cannabinoid receptor 1 [5]) [%] | EC50 (Cannabinoid receptor 1 [6]) [nM] | EC50 (Cannabinoid receptor 2 [7]) [nM] | EC50 (Cannabinoid receptor 2 [8]) [nM] | further results
1 | CC(C)(C(=O)Nc1cnc2ccccc2c1)S(=O)(=O)c1ccc(F)cc1 | 19 | 102 | 97 | > 2000 | 22 | 2780 | 109 | 33 | 
2 | CC(C)(C(=O)Nc1ccc(Cl)c(Br)c1)S(=O)(=O)c1ccc(Cl)cc1 |  | 77 |  |  | 7 | > 10000 | 86 |  | 
3 | Cc1cnc(NC(=O)C(C)(C)S(=O)(=O)c2ccc(Cl)cc2)s1 |  | 4 |  |  | 7 | > 10000 | > 10000 |  | 
4 | CC(C)(C(=O)Nc1ccc(C(F)(F)F)cc1)S(=O)(=O)c1ccc(Cl)cc1 | 19 | 77 | 93 | > 1000 | 14 | > 10000 | 115 | 57 | 
5 | CC(C)(C(=O)Nc1ccc(Cl)c(C(F)(F)F)c1)S(=O)(=O)c1ccc(Cl)cc1 | 39 | 102 | 96 | > 2000 | 22 | 700000 | 20 | 5 | clearance [9]: 9 mL/min/kg; fraction unbound [10]: 0.003; Cmax [11]: 560 ng/mL; Tmax (Rattus norvegicus): 1.7%; bioavailability [12]: 52%; microsomal CLint [13]: 14 µL/min/mg; Vd [14]: 9.3 L/kg; fraction unbound [15]: 0.002; half-life [16]: 14 h; AUC(0-inf) [17]: 9680 ng·h/mL; microsomal CLint [18]: 14 µL/min/mg
6 | CC(C)(C(=O)Nc1cccc(C(F)(F)F)c1)S(=O)(=O)c1ccc(Cl)cc1 | 21 | 89 | 93 | > 1000 | 15 | > 10000 | 170 | 35 | 
7 | CC(C)(C(=O)Nc1ccc(Cl)cc1OC(F)(F)F)S(=O)(=O)c1ccc(Cl)cc1 |  | 44 |  |  | 2 | > 10000 | 1620 |  | 
8 | Cn1nc(C(C)(C)C)cc1NC(=O)C(C)(C)S(=O)(=O)c1ccc(Cl)cc1 | 12 | 104 | 92 | > 2000 | 37 | 223000 | 26 | 25 | clearance [9]: 20 mL/min/kg; fraction unbound [10]: 0.06; Cmax [11]: 971 ng/mL; Tmax (Rattus norvegicus): 0.67%; bioavailability [12]: 43%; microsomal CLint [13]: 14 µL/min/mg; Vd [14]: 2 L/kg; fraction unbound [15]: 0.064; half-life [16]: 1.9 h; AUC(0-inf) [17]: 3570 ng·h/mL; microsomal CLint [18]: 20 µL/min/mg
9 | COc1ccc(S(=O)(=O)C(C)(C)C(=O)Nc2cnc3ccccc3c2)c(Cl)c1 |  | 91 |  |  | 12 | > 10000 | 148 |  | 
10 | CC(C)(C(=O)Nc1ccc(Cl)c(-c2ccco2)c1)S(=O)(=O)c1ccc(Cl)cc1 | 98 | 101 | 101 | 230 | 82 | 96 | 4 | 5 | 
11 | CC(C)(C(=O)Nc1ccc(Cl)cc1C#N)S(=O)(=O)c1ccc(Cl)cc1 |  | 14 |  |  | 0 | > 10000 | > 10000 |  | 
12 | Cc1ccccc1-c1nnc(NC(=O)C(C)(C)S(=O)(=O)c2ccc(Cl)cc2)s1 |  | 81 |  |  | 48 | 1650 | 189 |  | 
13 | Cc1cc(NC(=O)C(C)(C)S(=O)(=O)c2ccc(Cl)cc2)no1 |  | 19 |  |  | 1 | > 10000 | 3860 |  | 
14 | CC(C)(C(=O)NCc1ccccc1)S(=O)(=O)c1ccc(Cl)cc1 |  | 0 |  |  | 7 | > 10000 | > 10000 |  | 
15 | CCn1c2ccccc2c2cc(NC(=O)C3(S(=O)(=O)c4ccccc4)CC3)ccc21 |  |  |  |  |  |  |  |  | EC50 (Cannabinoid receptor 1 [19]): 390 nM; Emax (Cannabinoid receptor 2 [20]): 95%; EC50 (Cannabinoid receptor 2 [21]): 8 nM; Emax (Cannabinoid receptor 1 [22]): 40%
16 | CC(C)(C(=O)Nc1cnc2ccccc2c1)S(=O)(=O)c1ccc(C(F)(F)F)cc1Cl | 41 | 94 | 94 | > 2000 | 71 | 1570 | 19 | 73 | 
17 | CC(C)(C)c1cc(NC(=O)C(C)(C)S(=O)(=O)c2ccc(Cl)cc2)no1 | 23 | 99 | 85 | > 2000 | 57 | 1920 | 29 | 11 | 
18 | CCn1c2ccccc2c2cc(NC(=O)CCc3nc(-c4ccccc4F)no3)ccc21 |  |  |  |  |  |  |  |  | EC50 (Cannabinoid receptor 1 [19]): > 2000 nM; Emax (Cannabinoid receptor 1 [22]): 2%
19 | Cc1ccc(-c2cncc(NC(=O)C(C)(C)S(=O)(=O)c3ccc(Cl)cc3)c2)s1 | 106 | 102 | 99 | 331 | 80 | 322 | 9 | 5 | 
20 | CC(C)(C(=O)NCc1ccc(F)c(Cl)c1)S(=O)(=O)c1ccc(Cl)cc1 |  | 76 |  |  | 2 | > 10000 | 1300 |  | 
21 | CC(C)(C(=O)Nc1cnc2ccccc2c1)S(=O)(=O)c1ccc(F)cc1Cl |  | 108 |  |  | 7 | > 10000 | 104 |  | 
22 | CC(C)(C(=O)Nc1cnc2ccccc2c1)S(=O)(=O)c1ccc(C(F)(F)F)cc1 | 93 | 88 | 96 | 82 | 86 | 710 | 96 | 8 | Selectivity ratio (Homo sapiens): 10
23 | CC1(c2nnc(NC(=O)C(C)(C)S(=O)(=O)c3ccc(Cl)cc3)s2)CCOC1 (stereo not given) |  | 99 |  |  | 10 | > 10000 | 216 |  | 
24 | O=C(Nc1cnc2ccccc2c1)C1(S(=O)(=O)c2ccccc2)CC1 |  |  |  |  |  |  |  |  | EC50 (Cannabinoid receptor 1 [19]): > 10000 nM; Emax (Cannabinoid receptor 2 [20]): 31%; EC50 (Cannabinoid receptor 2 [21]): 4 nM; Emax (Cannabinoid receptor 1 [22]): 6%
25 | CC(C)(C(=O)Nc1cnc2ccccc2c1)S(=O)(=O)c1ccc(Cl)cc1 | 47 | 90 | 93 | > 1000 | 47 | 1680 | 57 | 13 | 
